Results published in ChEMBL document CHEMBL3102840, “Synthesis and anti-proliferative activity of aromatic substituted 5-((1-benzyl-1H-indol-3-yl)methylene)-1,3-dimethylpyrimidine-2,4,6(1H,3H,5H)-trione analogs against human tumor cell lines” (2014).

Legend:
Format in all cases: functional
[1] = system: MDA-MB-468; assay: Cytotoxicity against human MDA-MB-468 cells after 48 hrs by SRB assay; conditions: MDA-MB-468, 48 h
Method in brief: (§1)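 Five-dose run from the sixty-line panel, at 10−4, 10−5, 10−6, 10−7 and 10−8 M. SRB-stain OD is read just before compound addition, after 48 hrs of exposure, and in vehicle controls, giving percentage growth; negative growth indicates cytotoxicity. GI50 is the concentration giving 50% reduction in net protein increase versus control cells. LC50 is the concentration lethal to 50% of cells.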

[2] = system: BT-549; assay: Cytotoxicity against human BT549 cells after 48 hrs by SRB assay; conditions: BT-549, 48 h; for CC50: read-out: LC50 (the source's name); method in brief: as §1
[3] = system: T47D; assay: Cytotoxicity against human T47D cells after 48 hrs by SRB assay; method in brief: as §1
[4] = system: MDA-MB-231; assay: Cytotoxicity against human MDA-MB-231 cells after 48 hrs by SRB assay; conditions: MDA-MB-231, 48 h; for CC50: read-out: LC50 (the source's name); method in brief: as §1
[5] = system: MCF7; assay: Cytotoxicity against human MCF7 cells after 48 hrs by SRB assay; conditions: MCF7, 48 h; method in brief: as §1
[6] = system: SN12C; assay: Cytotoxicity against human SN12C cells after 48 hrs by SRB assay; conditions: for CC50: read-out: LC50 (the source's name); method in brief: as §1
[7] = system: TK-10; assay: Cytotoxicity against human TK10 cells after 48 hrs by SRB assay; conditions: TK-10, 48 h; for CC50: read-out: LC50 (the source's name); method in brief: as §1
[8] = system: A498; assay: Cytotoxicity against human A498 cells after 48 hrs by SRB assay; conditions: A498, 48 h; method in brief: as §1
[9] = system: RXF 393; assay: Cytotoxicity against human RXF393 cells after 48 hrs by SRB assay; conditions: RXF 393, 48 h; method in brief: as §1
[10] = system: SK-OV-3; assay: Cytotoxicity against human SKOV3 cells after 48 hrs by SRB assay; conditions: SK-OV-3, 48 h; method in brief: as §1
[11] = system: 786-0; assay: Cytotoxicity against human 786-0 cells after 48 hrs by SRB assay; conditions: 786-0, 48 h; method in brief: as §1
[12] = Cytotoxicity against human NCI-ADR-RES cells after 48 hrs by SRB assay; conditions: for CC50: read-out: LC50 (the source's name); method in brief: as §1
[13] = system: OVCAR-8; assay: Cytotoxicity against human OVCAR8 cells after 48 hrs by SRB assay; conditions: OVCAR-8, 48 h; for CC50: read-out: LC50 (the source's name); method in brief: as §1
[14] = Cytotoxicity against human OVCAR5 cells after 48 hrs by SRB assay; conditions: OVCAR-5, 48 h; for CC50: read-out: LC50 (the source's name); method in brief: as §1
[15] = system: IGROV-1; assay: Cytotoxicity against human IGROV1 cells after 48 hrs by SRB assay; conditions: IGROV-1, 48 h; for CC50: read-out: LC50 (the source's name); method in brief: as §1
[16] = system: UACC-62; assay: Cytotoxicity against human UACC62 cells after 48 hrs by SRB assay; conditions: UACC-62, 48 h; method in brief: as §1
[17] = Cytotoxicity against human UACC257 cells after 48 hrs by SRB assay; conditions: UACC-257, 48 h; for CC50: read-out: LC50 (the source's name); method in brief: as §1
[18] = system: SK-MEL-2; assay: Cytotoxicity against human SK-MEL-2 cells after 48 hrs by SRB assay; conditions: SK-MEL-2, 48 h; method in brief: as §1
[19] = system: SK-MEL-5; assay: Cytotoxicity against human SK-MEL-5 cells after 48 hrs by SRB assay; conditions: SK-MEL-5, 48 h; method in brief: as §1
[20] = system: MDA-MB-435; assay: Cytotoxicity against human MDA-MB-435 cells after 48 hrs by SRB assay; conditions: MDA-MB-435, 48 h; method in brief: as §1
[21] = system: LOX IMVI; assay: Cytotoxicity against human LOXIMVI cells after 48 hrs by SRB assay; conditions: for CC50: read-out: LC50 (the source's name); method in brief: as §1
[22] = system: SNB-19; assay: Cytotoxicity against human SNB19 cells after 48 hrs by SRB assay; conditions: SNB-19, 48 h; method in brief: as §1
[23] = system: SF-295; assay: Cytotoxicity against human SF295 cells after 48 hrs by SRB assay; conditions: SF-295, 48 h; method in brief: as §1
[24] = system: SW-620; assay: Cytotoxicity against human SW620 cells after 48 hrs by SRB assay; conditions: SW-620, 48 h; for CC50: read-out: LC50 (the source's name); method in brief: as §1
[25] = system: HCT-116; assay: Cytotoxicity against human HCT116 cells after 48 hrs by SRB assay; conditions: HCT-116, 48 h; method in brief: as §1
[26] = system: COLO 205; assay: Cytotoxicity against human COLO205 cells after 48 hrs by SRB assay; conditions: COLO 205, 48 h; for CC50: read-out: LC50 (the source's name); method in brief: as §1
[27] = system: NCI-H460; assay: Cytotoxicity against human NCI-H460 cells after 48 hrs by SRB assay; conditions: NCI-H460, 48 h; for CC50: read-out: LC50 (the source's name); method in brief: as §1
[28] = system: NCI-H23; assay: Cytotoxicity against human NCI-H23 cells after 48 hrs by SRB assay; conditions: NCI-H23, 48 h; method in brief: as §1
[29] = system: NCI-H226; assay: Cytotoxicity against human NCI-H226 cells after 48 hrs by SRB assay; conditions: NCI-H226, 48 h; for CC50: read-out: LC50 (the source's name); method in brief: as §1
[30] = system: HOP-62; assay: Cytotoxicity against human HOP62 cells after 48 hrs by SRB assay; conditions: HOP-62, 48 h; for CC50: read-out: LC50 (the source's name); method in brief: as §1
[31] = system: K562; assay: Cytotoxicity against human K562 cells after 48 hrs by SRB assay; conditions: K562, 48 h; for CC50: read-out: LC50 (the source's name); method in brief: as §1
[32] = system: SR; assay: Cytotoxicity against human SR cells after 48 hrs by SRB assay; method in brief: as §1
[33] = system: MDA-MB-468; assay: Cytotoxicity against human MDA-MB-468 cells assessed as growth inhibition at 10 uM after 48 hrs by SRB assay; conditions: MDA-MB-468, 48 h, read-out: GI
Method in brief: (§2)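 Single-dose screen at 10µM across the sixty-cell-line panel. Percentage growth is derived from SRB-stain OD taken just before compound exposure, after 48 hrs exposure, and in vehicle-treated controls. Negative values indicate cytotoxicity.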

[34] = system: TK-10; assay: Cytotoxicity against human TK10 cells assessed as growth inhibition at 10 uM after 48 hrs by SRB assay; conditions: TK-10, 48 h, read-out: GI; method in brief: as §2
[35] = system: A498; assay: Cytotoxicity against human A498 cells assessed as growth inhibition at 10 uM after 48 hrs by SRB assay; conditions: A498, 48 h, read-out: GI; method in brief: as §2
[36] = Cytotoxicity against human OVCAR5 cells assessed as growth inhibition at 10 uM after 48 hrs by SRB assay; conditions: OVCAR-5, 48 h, read-out: GI; method in brief: as §2
[37] = system: NCI-H226; assay: Cytotoxicity against human NCI-H226 cells assessed as growth inhibition at 10 uM after 48 hrs by SRB assay; conditions: NCI-H226, 48 h, read-out: GI; method in brief: as §2

SMILES: COc1ccc(Cn2cc(C=C3C(=O)N(C)C(=O)N(C)C3=O)c3ccccc32)cc1
- GI50 [1]: 0.04 µM
- LC50 [1]: 0.76 µM
- GI50 [2]: 4.94 µM
- CC50 [2]: > 100 µM
- GI50 [3]: 3.53 µM
- LC50 [3]: > 100 µM
- GI50 [4]: 5.86 µM
- CC50 [4]: > 100 µM
- GI50 [5]: 5.26 µM
- LC50 [5]: > 100 µM
- GI50 [6]: 12.5 µM
- CC50 [6]: > 100 µM
- GI50 [7]: 0.1 µM
- CC50 [7]: 72.5 µM
- GI50 [8]: 0.06 µM
- LC50 [8]: 5.27 µM
- GI50 [9]: 14.8 µM
- LC50 (lethal concentration, 50%) [9]: > 100 µM
- GI50 [10]: 5.03 µM
- LC50 [10]: > 100 µM
- GI50 [11]: 11.2 µM
- LC50 [11]: > 100 µM
- GI50 [12]: 3.59 µM
- CC50 [12]: > 100 µM
- GI50 [13]: 13.4 µM
- CC50 [13]: 88.6 µM
- GI50 [14]: 0.02 µM
- CC50 [14]: > 100 µM
- GI50 [15]: 1.93 µM
- CC50 [15]: > 100 µM
- GI50 [16]: 0.9 µM
- LC50 [16]: 68 µM
- GI50 [17]: 1.54 µM
- CC50 [17]: 38.2 µM
- GI50 [18]: 2.78 µM
- GI50 [19]: 5.08 µM
- LC50 [19]: 64.4 µM
- GI50 [20]: 3.29 µM
- LC50 [20]: > 100 µM
- GI50 [21]: 5.45 µM
- CC50 [21]: > 100 µM
- GI50 [22]: 15.8 µM
- LC50 [22]: > 100 µM
- GI50 [23]: 1.54 µM
- LC50 [23]: > 100 µM
- GI50 [24]: 6.89 µM
- CC50 [24]: > 100 µM
- GI50 [25]: 5.01 µM
- LC50 [25]: > 100 µM
- GI50 [26]: 0.63 µM
- CC50 [26]: 45.3 µM
- GI50 [27]: 0.81 µM
- CC50 [27]: 82.8 µM
- GI50 [28]: 4.67 µM
- LC50 [28]: > 100 µM
- GI50 [29]: 1.44 µM
- CC50 [29]: 53.9 µM
- GI50 [30]: 6.22 µM
- CC50 [30]: > 100 µM
- GI50 [31]: 2.18 µM
- CC50 [31]: > 100 µM
- GI50 [32]: 5.43 µM
- LC50 (lethal concentration, 50%) [32]: > 100 µM
- inhibition of growth at 10 µM [33]: -65%
- inhibition of growth at 10 µM [34]: -12%
- inhibition of growth at 10 µM [35]: -92%
- inhibition of growth at 10 µM [36]: -38%
- inhibition of growth at 10 µM [37]: -55%

SMILES: Cc1ccc(Cn2cc(C=C3C(=O)N(C)C(=O)N(C)C3=O)c3ccccc32)cc1
- GI50 [1]: 0.03 µM
- LC50 [1]: 0.62 µM
- GI50 [2]: 13.5 µM
- CC50 [2]: > 100 µM
- GI50 [3]: 5 µM
- LC50 [3]: > 100 µM
- GI50 [4]: 13.6 µM
- CC50 [4]: > 100 µM
- GI50 [5]: 6.76 µM
- LC50 [5]: > 100 µM
- GI50 [6]: > 100 µM
- CC50 [6]: > 100 µM
- GI50 [7]: 0.28 µM
- CC50 [7]: > 100 µM
- GI50 [8]: 0.12 µM
- LC50 [8]: 0.69 µM
- GI50 [9]: 15.2 µM
- LC50 (lethal concentration, 50%) [9]: > 100 µM
- GI50 [10]: 23.7 µM
- LC50 [10]: > 100 µM
- GI50 [11]: 22.1 µM
- LC50 [11]: > 100 µM
- GI50 [12]: 6.23 µM
- CC50 [12]: > 100 µM
- GI50 [13]: > 100 µM
- CC50 [13]: > 100 µM
- GI50 [14]: 0.07 µM
- CC50 [14]: > 100 µM
- GI50 [15]: 2.95 µM
- CC50 [15]: > 100 µM
- GI50 [16]: 2.42 µM
- LC50 [16]: > 100 µM
- GI50 [17]: 2.02 µM
- CC50 [17]: > 100 µM
- GI50 [18]: 3.36 µM
- GI50 [19]: 9.17 µM
- LC50 [19]: > 100 µM
- LC50 [20]: > 100 µM
- GI50 [21]: 27.8 µM
- CC50 [21]: > 100 µM
- GI50 [22]: 26.8 µM
- LC50 [22]: > 100 µM
- GI50 [23]: 2.02 µM
- LC50 [23]: > 100 µM
- CC50 [24]: > 100 µM
- GI50 [25]: 5.45 µM
- LC50 [25]: > 100 µM
- GI50 [26]: 1.89 µM
- CC50 [26]: > 100 µM
- GI50 [27]: 0.91 µM
- CC50 [27]: > 100 µM
- GI50 [28]: 8.19 µM
- LC50 [28]: > 100 µM
- GI50 [29]: 1.95 µM
- CC50 [29]: > 100 µM
- GI50 [30]: 7.44 µM
- CC50 [30]: > 100 µM
- GI50 [31]: 2.23 µM
- CC50 [31]: > 100 µM
- GI50 [32]: 1.89 µM
- LC50 (lethal concentration, 50%) [32]: > 100 µM
- inhibition of growth at 10 µM [33]: -62%
- inhibition of growth at 10 µM [34]: -4%
- inhibition of growth at 10 µM [35]: -91%
- inhibition of growth at 10 µM [36]: -23%
- inhibition of growth at 10 µM [37]: -63%
